Results collected from several papers.
Target: Ephrin type-A receptor 5 (EPHA5, Homo sapiens, UniProt P54756)

Structure (SMILES) | read-out | method | concentration | remaining binding
COc1cnc(Nc2cccc(S(N)(=O)=O)c2)nc1N1CCN(c2ccccc2)C(=O)C1 | binding | competition with immobilised ligand | 1 µM | 100%
Cc1nc(Cc2cccc(C(F)(F)F)c2)sc1-c1ccc(C(N)=O)nc1 | cell-free assay | competition with immobilised ligand | 1 µM | 100%
Nc1ncc2c(n1)-c1c([nH]c3ccc(C#CC4CC4)cc13)CCCC2 | binding | competition with immobilised ligand | 1 µM | 97%
CN(CCCC(F)(F)F)c1nccc(-c2cnn3ncccc23)n1 | binding | – | 1 µM | 100%
Cc1cc(C)c(-n2ccn3nc(-c4cccnc4)cc23)cc1NC(=O)c1cc(C#N)cc(S(F)(F)(F)(F)F)c1 | cell-free assay | competition with immobilised ligand | 0.1 µM | 92.4%
CC1CCCN1c1nccc(-c2cnn3ncccc23)n1 (centres unmarked) | binding | – | 1 µM | 100%
CNCc1ccccc1-c1csc([C@@H](C)Nc2nc(C)nc3cc(OC)c(OC)cc23)c1 | cell-free assay | competition with immobilised ligand | 1 µM | 88%
N[C@@H]1CCN(c2nccc(-c3cnn4ncccc34)n2)C1 | binding | – | 1 µM | 100%
C[C@@]1(Cc2ccc(C#N)cc2)C(=O)N(c2cc(Cl)cc(Cl)c2)c2ncc(C(=O)NC3(c4nc(C5CCC5)no4)CC3)n21 | cell-free assay | competition with immobilised ligand | 1 µM | 100%
c1cncc(-c2cccc(Nc3nccc(NC4CCCCC4)n3)c2)c1 | binding | competition with immobilised ligand | 10 µM | 100%
CN(c1nccc(-c2cnn3ncccc23)n1)C1CC1 | binding | – | 1 µM | 100%
FC(F)(F)Oc1cccc(-c2cnc3ccc(-c4ccncc4)nn23)c1 | cell-free assay | competition with immobilised ligand | 5 µM | 90%
O=C(c1ccc(Nc2nccc(-c3cc4ccccc4s3)n2)cc1)N1CCC(N2CCCC2)CC1 | binding | competition with immobilised ligand | 1 µM | 100%
c1cnn2ncc(-c3ccnc(N4CCC45COC5)n3)c2c1 | binding | – | 1 µM | 99%
CCC(=N\O)/C(C)=C/c1ccc(F)cc1 | cell-free assay | competition with immobilised ligand | 1 µM | 64%
CN(C)c1nccc(-c2cnn3ncccc23)n1 | binding | – | 1 µM | 100%
O=C(NCCCN1CCOCC1)c1ccc(Nc2ncc(Cl)c(-c3ccc(Cl)s3)n2)cc1 | binding | competition with immobilised ligand | 1 µM | 99%
O=C(Nc1c[nH]nc1C(=O)NC1CCNCC1)c1cc(F)cc(F)c1 | binding | competition with immobilised ligand | 1 µM | 100%
C[C@H](c1cccc(C#N)c1)n1cc(Cl)cc(C(N)=O)c1=N | cell-free assay | competition with immobilised ligand | 1 µM | 96%
Cc1cnc(Nc2ccc(C(=O)N3CCC(N4CCCC4)CC3)cc2)nc1-c1cc2ccccc2s1 | binding | competition with immobilised ligand | 1 µM | 74%
